Values after ≈ are worked out from the molar mass of the structure shown.

This assay deals with Mycobacterium tuberculosis. The assay is described as follows: Antibacterial activity against multidrug-resistant Mycobacterium tuberculosis by agar dilution method. Type of assay: functional. The procedure, abridged: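 Agar dilution in Middlebrook 7H11 agar supplemented with OADC, following an approach similar to NCCLS guidance. MIC determined in duplicate.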
On the technique in general: Agar dilution tests growth on a series of plates holding different concentrations.
In the case of `Cc1onc(-c2c(F)cccc2F)c1C(=O)N1CCN(c2cc3c(cc2[N+](=O)[O-])c(=O)c(C(=O)O)cn3C2CC2)CC1`, the MIC was 2.69 µM (≈ 1.56 µg/mL).

As for `Cc1onc(-c2c(F)cccc2F)c1C(=O)N1CCN(c2cc3c(cc2[N+](=O)[O-])c(=O)c(C(=O)O)cn3C(C)(C)C)CC1`, the MIC turned out to be 0.65 µM (≈ 0.387 µg/mL).

In the case of `O=C(O)c1cn(-c2ccc(F)cc2)c2cc(N3CCN(C(=O)C4COc5ccccc5O4)CC3)c([N+](=O)[O-])cc2c1=O` (stereo not given), the MIC amounted to 0.68 µM (≈ 0.391 µg/mL).

With `O=C(O)c1cn2c(n1)CN(c1cc3c(cc1[N+](=O)[O-])c(=O)c(C(=O)O)cn3C1CC1)CC2`, the MIC turned out to be 0.43 µM (≈ 0.189 µg/mL). This MIC lies about 1.6-fold lower than the previous one.

For `O=C(O)c1cn(C2CC2)c2cc(N3CCN(Cc4ccc5c(c4)OCO5)CC3)c([N+](=O)[O-])cc2c1=O`, the minimal inhibitory concentration (MIC) came to 0.16 µM (≈ 0.0788 µg/mL).

In turn, `CC1CN(c2cc3c(cc2[N+](=O)[O-])c(=O)c(C(=O)O)cn3C2CC2)CC(C)O1` (stereo not given) gave an MIC of 4.03 µM (≈ 1.56 µg/mL). This MIC lies about 25-fold higher than the previous one.

Take `O=C(O)c1cn(-c2ccc(F)cc2)c2cc(N3CCN(Cc4ccc5c(c4)OCO5)CC3)c([N+](=O)[O-])cc2c1=O`: the MIC is 0.71 µM (≈ 0.388 µg/mL).

With `O=C(O)c1cn(C2CC2)c2cc(N3CCN(C(=O)c4ccco4)CC3)c([N+](=O)[O-])cc2c1=O`, the MIC came to 0.34 µM (≈ 0.154 µg/mL).

Consider `CC1CN(c2cc3c(cc2[N+](=O)[O-])c(=O)c(C(=O)O)cn3-c2ccc(F)cc2)CC(C)O1` (stereo not given), for which it took 1.77 µM (≈ 0.781 µg/mL) to inhibit growth (MIC).

`O=C(O)c1cn(C2CC2)c2cc(N3CCC(O)(c4ccc(Cl)cc4)CC3)c([N+](=O)[O-])cc2c1=O` yielded an MIC of 0.39 µM (≈ 0.189 µg/mL).

Molecule `O=C(O)c1cn(C2CC2)c2cc(N3CCC(N4CCCCC4)CC3)c([N+](=O)[O-])cc2c1=O` had an MIC of 0.43 µM (≈ 0.189 µg/mL).

The molecule `O=C(O)c1cn(C2CC2)c2cc(N3CCC4(CC3)OCCO4)c([N+](=O)[O-])cc2c1=O` displayed an MIC of 1.88 µM (≈ 0.781 µg/mL).

As for `O=C(O)c1cn(C2CC2)c2cc(N3CCN(C(=O)C4COc5ccccc5O4)CC3)c([N+](=O)[O-])cc2c1=O` (stereo not given), the MIC is 6.01 µM (≈ 3.13 µg/mL).

In turn, `CC(C)(C)n1cc(C(=O)O)c(=O)c2cc([N+](=O)[O-])c(N3CCN(Cc4ccc5c(c4)OCO5)CC3)cc21` came in with an MIC of 1.53 µM (≈ 0.778 µg/mL).

Consider `O=C(O)c1cn(C2CC2)c2cc(N3CCC(n4c(=O)[nH]c5cc(Cl)ccc54)CC3)c([N+](=O)[O-])cc2c1=O`, for which the MIC was determined as 2.97 µM (≈ 1.56 µg/mL).

In turn, `CC(C)(C)NC(=O)C1c2ccccc2CCN1c1cc2c(cc1[N+](=O)[O-])c(=O)c(C(=O)O)cn2C1CC1` (stereo not given) came in with an MIC of 1.55 µM (≈ 0.782 µg/mL).

`CN1CCN(c2cc3c(cc2[N+](=O)[O-])c(=O)c(C(=O)O)cn3C2CC2)CC1c1ccccc1` (stereo not given) yielded an MIC of 0.2 µM (≈ 0.0897 µg/mL). This MIC is about 7.8-fold lower than that of the molecule before.

In the case of `CCN(CC)C(=O)C1CCCN(c2cc3c(cc2[N+](=O)[O-])c(=O)c(C(=O)O)cn3C2CC2)C1` (stereo not given), the MIC was determined as 3.42 µM (≈ 1.56 µg/mL).

In turn, `COc1c(N2CCNC(C)C2)c(F)cc2c(=O)c(C(=O)O)cn(C3CC3)c12` (stereo not given) [GATIFLOXACIN] yielded an MIC of 8.34 µM (≈ 3.13 µg/mL). This MIC is about 2.4-fold higher than that of the molecule before.

Consider `NNC(=O)c1ccncc1` [ISONIAZID], for which the MIC was determined as 45.6 µM (≈ 6.25 µg/mL).

Broadly, the MIC is the least concentration at which growth counts as inhibited. High values mean a less susceptible organism, low ones a more susceptible organism.

The record behind these values is ChEMBL document CHEMBL1152865, “Synthesis and antimycobacterial activities of novel 6-nitroquinolone-3-carboxylic acids” (Eur J Med Chem, 2009).
